# According to ChEMBL document CHEMBL1156597, “Structure-activity relationship of kahalalide F synthetic analogues” (J Med Chem, 2008):
# Key:
# DU-145 = assay: Cytotoxicity against human DU145 cells after 48 hrs by SRB assay; format: functional, cell-based; settings: Homo sapiens, DU-145, 48 h; for GI50: read-out: GI50; for CC50: read-out: LC50 (the source's name)
# Procedure, shortened: (§1)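 Cells grown in RPMI 1640 with 10% FBS and penicillin/streptomycin at 37 °C and 5% CO₂, trypsinized, then seeded at 5 × 10³/well. After 18 h drug-free attachment, samples in DMSO/EtOH/PBS (0.5:0.5:99) were added for 48 h continuous exposure. Cells were fixed with cold TCA (1 h, 4 °C) and stained with SRB (10 min). Tris-solubilized stain read at 490 nm. Triplicate wells, mean ± SD; GI₅₀ derived.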
# LNCaP = assay: Cytotoxicity against human LNcaP cells after 48 hrs by SRB assay; format: functional; settings: for CC50: read-out: LC50 (the source's name); procedure, shortened: as §1
# [1] = Cytotoxicity against human IGROV cells after 48 hrs by SRB assay; format: functional; settings: for CC50: read-out: LC50 (the source's name); procedure, shortened: as §1
# [2] = Cytotoxicity against human IGROV-ET cells after 48 hrs by SRB assay; format: functional; settings: for CC50: read-out: LC50 (the source's name); procedure, shortened: as §1
# SK-BR-3 = assay: Cytotoxicity against human SKBR3 cells after 48 hrs by SRB assay; format: functional; settings: SK-BR-3, 48 h; for CC50: read-out: LC50 (the source's name); for GI50: read-out: GI50; procedure, shortened: as §1
# SK-MEL-28 = assay: Cytotoxicity against human SK-MEL-28 cells after 48 hrs by SRB assay; format: functional, cell-based; settings: Homo sapiens, SK-MEL-28, 48 h; for GI50: read-out: GI50; for CC50: read-out: LC50 (the source's name); procedure, shortened: as §1
# A549 = assay: Cytotoxicity against human A549 cells after 48 hrs by SRB assay; format: functional, cell-based; settings: Homo sapiens, A549, 48 h; procedure, shortened: as §1
# K562 = assay: Cytotoxicity against human K562 cells after 48 hrs by SRB assay; format: functional; settings: K562, 48 h; for CC50: read-out: LC50 (the source's name); procedure, shortened: as §1
# PANC-1 = assay: Cytotoxicity against human PANC1 cells after 48 hrs by SRB assay; format: functional; settings: PANC-1, 48 h; for CC50: read-out: LC50 (the source's name); procedure, shortened: as §1
# HT-29 = assay: Cytotoxicity against human HT29 cells after 48 hrs by SRB assay; format: functional, cell-based; settings: Homo sapiens, HT-29, 48 h; for CC50: read-out: LC50 (the source's name); procedure, shortened: as §1
# LoVo [3] = assay: Cytotoxicity against human LoVo cells after 48 hrs by SRB assay; format: functional; settings: for CC50: read-out: LC50 (the source's name)
# LoVo [4] = assay: Cytotoxicity against human doxorubicin resistant LoVo cells after 48 hrs by SRB assay; format: functional; settings: for CC50: read-out: LC50 (the source's name); procedure, shortened: as §1
# HeLa = assay: Cytotoxicity against human HeLa cells after 48 hrs by SRB assay; format: functional; settings: for CC50: read-out: LC50 (the source's name); procedure, shortened: as §1
# [5] = Cytotoxicity against human HeLa-APL cells after 48 hrs by SRB assay; format: functional; procedure, shortened: as §1
Structure (SMILES),TGI (DU-145) [nM],GI50 (DU-145) [nM],CC50 (DU-145) [nM],CC50 (LNCaP) [nM],CC50 [1] [nM],CC50 [2] [nM],CC50 (SK-BR-3) [nM],CC50 (SK-MEL-28) [nM],LC50 (A549) [nM],GI50 (A549; read-out: GI50) [nM],CC50 (K562) [nM],CC50 (PANC-1) [nM],CC50 (HT-29) [nM],CC50 (LoVo [3]) [nM],CC50 (LoVo [4]) [nM],GI50 (HeLa) [nM],TGI (HeLa) [nM],CC50 (HeLa) [nM],GI50 [5] [nM],LC50 (concentration giving 50% net cell kill) [5] [nM],other results
C/C=C1\NC(=O)[C@H](Cc2ccccc2)NC(=O)[C@@H](C(C)C)NC(=O)[C@@H]([C@H](C)CC)NC(=O)[C@H](NC(=O)[C@H](NC(=O)[C@H](CCCN)NC(=O)[C@H]2CCCN2C(=O)[C@H](NC(=O)[C@@H](NC(=O)[C@H](C)NC(=O)[C@H](NC(=O)CCCC(C)C)C(C)C)C(C)C)C(C)C)[C@H](C)CC)[C@H](C)OC(=O)[C@H](C(C)C)NC1=O,1250,1420,1100,967,503,561,371,1150,4930,641,1970,1810,437,338,306,1270,1120,998,1280,873,GI50 (LNCaP): 1380 nM; TGI (LNCaP): 1160 nM; GI50 [2]: 808 nM; GI50 ([2]; read-out: GI50): 1230 nM; TGI (SK-MEL-28): 1190 nM; GI50 (SK-MEL-28): 1240 nM; GI50 (A549): 585 nM; GI50 (K562): 822 nM; TGI (K562): 1610 nM; GI50 (PANC-1): 1160 nM; TGI (PANC-1): 1420 nM; GI50 (LoVo [3]): 2050 nM; TGI (LoVo [3]): 2070 nM; GI50 (LoVo [4]): 1080 nM; TGI (LoVo [4]): 1190 nM; TGI [5]: 1060 nM
C/C=C1\NC(=O)[C@H](Cc2ccccc2)NC(=O)[C@@H](C(C)C)NC(=O)[C@@H]([C@H](C)CC)NC(=O)[C@H](NC(=O)[C@H](NC(=O)[C@H](CCCN)NC(=O)[C@H]2CCCN2C(=O)[C@H](NC(=O)[C@@H](NC(=O)[C@@H](NC(=O)[C@@H](CC2CCCCC2)NC(=O)CCCC(C)C)[C@@H](C)O)C(C)C)C(C)C)[C@H](C)CC)[C@H](C)OC(=O)[C@H](C(C)C)NC1=O,1200,1410,1030,1720,401,373,4990,1230,1770,1970,2340,2440,2650,2180,247,1300,1090,917,1450,1140,GI50 (LNCaP): 2980 nM; TGI (LNCaP): 3460 nM; TGI [1]: 8320 nM; GI50 ([1]; read-out: GI50): 1270 nM; TGI [2]: 1230 nM; GI50 ([2]; read-out: GI50): 1090 nM; TGI (SK-BR-3): 862 nM; GI50 (SK-BR-3): 789 nM; TGI (SK-MEL-28): 1470 nM; GI50 (SK-MEL-28): 1730 nM; TGI (A549): 2180 nM; GI50 (K562): 2100 nM; TGI (K562): 3070 nM; GI50 (HT-29): 2010 nM; TGI (HT-29): 2310 nM; GI50 (LoVo [3]): 2090 nM; TGI (LoVo [3]): 2130 nM; GI50 (LoVo [4]): 825 nM; TGI (LoVo [4]): 746 nM; TGI [5]: 1290 nM
C/C=C1\NC(=O)[C@H](Cc2ccccc2)NC(=O)[C@@H](C(C)C)NC(=O)[C@@H]([C@H](C)CC)NC(=O)[C@H](NC(=O)[C@H](NC(=O)[C@H](CCCN)NC(=O)[C@H]2CCCN2C(=O)[C@H](NC(=O)[C@H](CCC2CCCCC2)NC(=O)[C@@H](NC(=O)[C@@H](CC2CCCCC2)NC(=O)CCCC(C)C)[C@@H](C)O)C(C)C)[C@H](C)CC)[C@H](C)OC(=O)[C@H](C(C)C)NC1=O,2550,3300,1350,1380,7300,968,703,1490,1670,3600,1790,1640,2490,3220,9670,2950,3510,1770,4340,1660,TGI (SK-BR-3): 1690 nM; GI50 (SK-BR-3): 2060 nM; TGI (SK-MEL-28): 3090 nM; GI50 (SK-MEL-28): 3180 nM; TGI (A549): 3240 nM; GI50 (K562): 1790 nM; TGI (K562): 1790 nM; GI50 (HT-29): 2900 nM; TGI (HT-29): 2700 nM; GI50 (LoVo [3]): 2810 nM; TGI (LoVo [3]): 3010 nM; GI50 (LoVo [4]): 1210 nM; TGI (LoVo [4]): 1530 nM; TGI [5]: 3500 nM
C/C=C1\NC(=O)[C@H](Cc2ccccc2)NC(=O)[C@@H](C(C)C)NC(=O)[C@@H]([C@H](C)CC)NC(=O)[C@H](NC(=O)[C@H](NC(=O)[C@H](CCCN)NC(=O)[C@H]2CCCN2C(=O)[C@H](NC(=O)[C@H](CCCN)NC(=O)[C@@H](NC(=O)[C@H](NC(=O)CCCC(C)C)C(C)C)[C@@H](C)O)C(C)C)[C@H](C)CC)[C@H](C)OC(=O)[C@H](C(C)C)NC1=O,1330,1230,1440,1390,758,638,1050,1290,1810,2920,1910,2290,2350,3900,3710,1280,1070,898,1110,1270,GI50 (LNCaP): 1760 nM; TGI (LNCaP): 2730 nM; TGI [2]: 1340 nM; GI50 ([2]; read-out: GI50): 1350 nM; TGI (SK-BR-3): 5240 nM; GI50 (SK-BR-3): 4460 nM; TGI (SK-MEL-28): 1410 nM; GI50 (SK-MEL-28): 1520 nM; TGI (A549): 3670 nM; GI50 (K562): 218 nM; TGI (K562): 950 nM; GI50 (PANC-1): 1730 nM; TGI (PANC-1): 2080 nM; GI50 (HT-29): 4610 nM; TGI (HT-29): 4910 nM; GI50 (LoVo [3]): 3610 nM; TGI (LoVo [3]): 4540 nM; GI50 (LoVo [4]): 7590 nM; TGI (LoVo [4]): 7660 nM; TGI [5]: 1190 nM
C/C=C1\NC(=O)[C@H](Cc2ccccc2)NC(=O)[C@@H](C(C)C)NC(=O)[C@@H]([C@H](C)CC)NC(=O)[C@H](NC(=O)[C@H](NC(=O)[C@H](CCCN)NC(=O)[C@H]2CCCN2C(=O)[C@H](NC(=O)[C@@H](NC(=O)[C@H](CCC(=O)O)NC(=O)[C@H](NC(=O)CCCC(C)C)C(C)C)C(C)C)C(C)C)[C@H](C)CC)[C@H](C)OC(=O)[C@H](C(C)C)NC1=O,2630,2480,1370,838,483,639,356,1470,7080,1630,1960,1740,422,292,294,2550,2500,1100,2060,956,GI50 (LNCaP): 1070 nM; TGI (LNCaP): 949 nM; GI50 [1]: 498 nM; GI50 ([1]; read-out: GI50): 857 nM; GI50 [2]: 849 nM; GI50 ([2]; read-out: GI50): 1130 nM; TGI (A549): 1450 nM; TGI [5]: 1890 nM
